The record followed here is ChEMBL document CHEMBL3785029, “Synthesis and Characterization of Fatty Acid Conjugates of Niacin and Salicylic Acid” (J Med Chem, 2016).

Data set [1] concerns Liver. Kind of data set: Drug metabolism in Sprague-Dawley rat liver assessed as salicyluric acid formation at 300 mg/kg, po administered for 14 days followed by 7 day washout cycle measured on day 21. It is filed as ADME, organism-based. Conditions: in vivo.
Data set [2] is described as follows: Drug uptake in Sprague-Dawley rat epididymal fat at 300 mg/kg, po administered for 7 days measured 4 hrs post dose on day 7. Particulars: read-out: Drug uptake. Type of data set: ADME, organism-based, Epididymal fat pad. Summed up:
(§1)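 Male Sprague Dawley rats, groups of 4, dosed orally at 300 mg/kg once daily for 14 days. Animals killed on days 1, 3, 7 and 14, with plasma, brain, epididymal fat, liver and muscle taken 4 hr after dosing. Parent, salicylic acid and salicyluric acid were measured.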

Data set [3] concerns Plasma. Kind of data set: Drug uptake in Sprague-Dawley rat plasma at 300 mg/kg, po administered for 14 days followed by 7 day washout cycle measured on day 21. Type of data set: ADME, organism-based. Conditions: in vivo.
In data set [4] the test system is Plasma. Kind of data set: Drug metabolism in Sprague-Dawley rat plasma assessed as salicylic acid formation at 300 mg/kg, po administered for 7 days measured 4 hrs post dose on day 7. Particulars: in vivo. Type of data set: ADME, organism-based. In a few lines:
as §1

Data set [5] in a line: Drug metabolism in Sprague-Dawley rat epididymal fat assessed as salicyluric acid formation at 300 mg/kg, po administered for 14 days followed by 7 day washout cycle measured on day 21. Type of data set: ADME, organism-based, Epididymal fat pad. Conditions: in vivo.
For data set [6], the system named is Plasma. Kind of data set: Drug metabolism in Sprague-Dawley rat plasma assessed as salicyluric acid formation at 300 mg/kg, po measured up to 24 hrs post dose. Type of data set: ADME, organism-based. Conditions: in vivo. Summed up: (§2)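 Single oral dose of 300 mg/kg to Sprague Dawley rats. Plasma collected at 0, 0.5, 1, 2, 4, 8 and 24 hr. Analytes were the parent, the salicylate-linker and linker-DHA metabolites, salicylic acid and salicyluric acid; Cmax and AUClast derived.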

Data set [7] can be described thus: Drug metabolism in Sprague-Dawley rat epididymal fat assessed as salicylic acid formation at 300 mg/kg, po administered for 14 days followed by 7 day washout cycle measured on day 21. Conditions: in vivo. Type of data set: ADME, organism-based, Epididymal fat pad.
In data set [8] the test system is Brain. The data set is described as follows: Drug metabolism in Sprague-Dawley rat brain assessed as salicylic acid formation at 300 mg/kg, po administered for 14 days followed by 7 day washout cycle measured on day 21. Type of data set: ADME, organism-based. Particulars: in vivo.
In data set [9] the test system is Plasma. Kind of data set: Drug metabolism in Sprague-Dawley rat plasma assessed as salicyluric acid formation at 300 mg/kg, po administered for 14 days followed by 7 day washout cycle measured on day 21. Type of data set: ADME, organism-based. Particulars: in vivo.
Data set [10] has as its system Muscle tissue. Kind of data set: Drug uptake in Sprague-Dawley rat muscle at 300 mg/kg, po administered for 14 days followed by 7 day washout cycle measured on day 21. Type of data set: ADME, organism-based. Particulars: in vivo.
The subject of data set [11] is Liver. The data set is described as follows: Drug metabolism in Sprague-Dawley rat liver assessed as salicylic acid formation at 300 mg/kg, po administered for 14 days followed by 7 day washout cycle measured on day 21. Particulars: in vivo. Type of data set: ADME, organism-based.
The test system of data set [12] is Brain. Kind of data set: Drug metabolism in Sprague-Dawley rat brain assessed as salicylic acid formation at 300 mg/kg, po administered for 7 days measured 4 hrs post dose on day 7. Type of data set: ADME, organism-based. Particulars: in vivo. Summed up: as §1
Data set [13] is described as follows: Inhibition of NFkappaB in mouse RAW264.7 cells preincubated for 2 hrs followed by LPS addition for 3 hrs by luciferase reporter gene assay relative to control. It is filed as cell-based. A general note: A reporter such as luciferase makes a cellular process visible.
Data set [14] has as its system Liver. Kind of data set: Drug uptake in Sprague-Dawley rat liver at 300 mg/kg, po administered for 14 days followed by 7 day washout cycle measured on day 21. Particulars: in vivo. Type of data set: ADME, organism-based.
The test system of data set [15] is Muscle tissue. The data set is described as follows: Drug metabolism in Sprague-Dawley rat muscle assessed as salicylic acid formation at 300 mg/kg, po administered for 14 days followed by 7 day washout cycle measured on day 21. Particulars: in vivo. It is filed as ADME, organism-based.
In data set [16] the test system is Rattus norvegicus. Kind of data set: Cmax in Sprague-Dawley rat assessed as salicyluric acid at 300 mg/kg, po measured up to 24 hrs post dose. Type of data set: ADME, organism-based. The arrangement: dose 300 mg/kg, route oral. Particulars: in vivo. In a few lines: as §2
Data set [17] relates to Liver. The data set is described as follows: Drug metabolism in Sprague-Dawley rat liver assessed as niacin formation at 300 mg/kg, qd administered through oral gavage for 7 days measured 2 hrs post last dose by LC/MS/MS analysis. It is filed as ADME, organism-based. Particulars: in vivo, BLD = below limit of detection.
Data set [18] in a line: Cmax in Sprague-Dawley rat at 100 mg/kg, po administered as single dose measured up to 6 hrs post dose by LC/MS/MS analysis. Type of data set: ADME, organism-based. The arrangement: dose 100 mg/kg, route oral. Particulars: in vivo. In a few lines: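 Single oral dose to Sprague Dawley rats; plasma collected at 0.25, 0.5, 1, 2, 4 and 6 hr; analytes in plasma quantified by LC/MS/MS.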

For data set [19], the system named is Rattus norvegicus. Kind of data set: Cmax in portal vein cannulated Sprague-Dawley rat assessed as N-(2-aminoethyl)nicotinamide at 30 mg/kg, po measured up to 140 mins. It is filed as ADME, organism-based. Details: dose 30 mg/kg, route oral. Conditions: in vivo. Summed up: (§3)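 Sprague Dawley rats surgically fitted with indwelling jugular vein and portal vein cannulas; oral dosing, then serial blood draws from both portal and jugular veins at 10, 20, 40 min and 1, 2, 4, 6 hr post dose; plasma analysed for parent and metabolites by LC/MS/MS.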

A short description of data set [20]: Cmax in jugular vein cannulated Sprague-Dawley rat at 30 mg/kg, po measured up to 140 mins. It is filed as ADME, organism-based. Details: dose 30 mg/kg, route oral. Conditions: jugular vein blood. Summed up: as §3
The test system of data set [21] is Mus musculus. The data set is described as follows: Inhibition of triglyceride levels in po dosed ApoE*3-Leiden mouse plasma administered for 16 weeks. It is filed as functional, organism-based. In a few lines:
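Transgenic ApoE*3-Leiden mice on high-cholesterol Western-type diet dosed over 16 weeks; plasma PCSK9, total cholesterol, triglycerides and lipoprotein profile (VLDL, LDL) assessed at study end.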

For data set [22], the target named is T1, Fatty-acid amide hydrolase 1 (Homo sapiens, UniProt O00519).
T1 sequence (O00519 whole entry): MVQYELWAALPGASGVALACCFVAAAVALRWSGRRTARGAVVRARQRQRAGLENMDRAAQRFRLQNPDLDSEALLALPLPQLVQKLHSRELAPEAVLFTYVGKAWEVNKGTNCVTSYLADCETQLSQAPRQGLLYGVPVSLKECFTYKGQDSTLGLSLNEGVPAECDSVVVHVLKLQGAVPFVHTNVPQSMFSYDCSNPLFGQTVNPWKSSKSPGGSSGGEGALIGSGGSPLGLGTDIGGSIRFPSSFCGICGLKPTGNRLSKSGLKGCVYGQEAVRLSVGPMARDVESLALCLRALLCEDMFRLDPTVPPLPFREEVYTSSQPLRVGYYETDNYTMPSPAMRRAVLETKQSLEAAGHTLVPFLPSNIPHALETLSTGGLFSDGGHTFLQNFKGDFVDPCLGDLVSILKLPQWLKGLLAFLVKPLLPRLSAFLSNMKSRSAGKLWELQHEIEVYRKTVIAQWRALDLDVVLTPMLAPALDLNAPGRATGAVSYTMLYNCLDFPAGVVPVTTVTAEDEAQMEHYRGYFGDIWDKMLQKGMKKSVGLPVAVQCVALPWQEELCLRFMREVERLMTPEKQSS
The data set is described as follows: Drug metabolism assessed as human recombinant N-terminal FLAG/C-terminal His-tagged FAAH1 (32 to 579 residues)-mediated compound hydrolysis by measuring release of EPA at 25 uM by LC/MS-MS analysis. Type of data set: ADME. Conditions: TDE = time-dependent effect.

Usually IC50 stands for the midpoint of a concentration-inhibition curve. The Cmax is the highest concentration seen after dosing.

SMILES strings stand for the structures. Activity calls are given as the source filed them. The rule behind the calls is not given here.

Turning to `CC/C=C\C/C=C\C/C=C\C/C=C\C/C=C\C/C=C\CCC(=O)NCCNC(=O)c1ccccc1O` [EDASALONEXENT], the Drug metabolism result is “metabolite_notdetected” in data set [1]; 154.2 ng/mL in data set [4]; “metabolite_notdetected” in data set [5]; “metabolite_detected” in data set [6]; “metabolite_notdetected” in [7]; “metabolite_notdetected” in data set [8]. Also, the Drug metabolism entry in [9] was “metabolite_notdetected”; in data set [11], “metabolite_notdetected”; in [12], 53.32 ng/g; in data set [15], “metabolite_notdetected”. In addition, the concentration at 4 h in data set [2] is 772 ng/g. The Drug uptake entry in data set [3], in [10] and in data set [14] was “Not Active” each time. In addition, the IC50 in data set [13] was 25.4 µM. Further, in data set [16], the Cmax was 563 ng/mL.

In the case of `CC/C=C\C/C=C\C/C=C\C/C=C\C/C=C\CCCC(=O)NCCNC(=O)c1cccnc1`, the Drug metabolism result was “BLD” in data set [17] and “tde” in data set [22]. Also, the values for the Cmax in data set [18], in data set [19] and in data set [20] were 212 ng/mL, 2061 ng/mL and 35 ng/mL, respectively. Moreover, the inhibition entry in data set [21] is “Active”.
